# How the values were obtained:
# L1210 [1] = experiment: Inhibitory activity against murine leukemia L1210 cells; type: functional, cell-based; details: Mus musculus
# MC-38 [2] = experiment: Cytotoxicity was evaluated against C38 solid tumor of mouse at 500 ug/disk.; type: functional; set-up: unit not given beside the values
# In short: (§1)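 Disk zone assay: analogue dilutions on 6.5 mm paper disks were placed on dishes with a 0.8% agar bottom layer and a 0.44% soft-agar top layer of tumor cells (≤1 × 10^5/plate) in Fishers-CMRL-1066 with 12% horse serum. Plates were incubated 6-10 days and the inhibition zone was measured by microscope; 200 zone units = 6 mm.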
# Homo sapiens [3] = species on record: Homo sapiens; experiment: Cytotoxicity was evaluated against H125 human solid tumor at 500 ug/disk.; type: functional; in short: as §1
# L1210 [4] = experiment: Cytotoxicity was evaluated against L1210 leukemia cell line at 500 ug/disk.; type: functional, Mus musculus; in short: as §1
# [5] = Cytotoxicity was evaluated against low malignancy line at 500 ug/disk.; type: functional; in short: as §1
# PO3 [6] = experiment: Cytotoxicity was evaluated against PO3 cell line at 1000 ug/disk.
# Mus musculus [7] = species on record: Mus musculus; experiment: Concentration that reduces Friend murine leukemia virus titer by 50%; type: functional, organism-based
# In short: (§2)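 SC-1 cells (1 × 10^4/well) were pretreated with polybrene, infected 2 h at 37 °C with F-MuLV or R-MuLV in EMEM-5 with 8 µg/mL polybrene, washed, and refed with analogue for 72 h. They were then UV-irradiated and overlaid with XC cells (2 × 10^5) for 48 h, fixed and stained with crystal violet. Multinucleated cells were counted and EC50 was taken by linear regression versus untreated cultures.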
# Mus musculus [8] = species on record: Mus musculus; experiment: Cytotoxicity was evaluated; type: functional
# In short: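 SC-1 cells (1 × 10^4 cells/mL) were seeded, incubated overnight at 37 °C, refed with EMEM-10 and given diluted analogue in triplicate for 72 h at 37 °C. Cells were trypsinized and counted in a Coulter counter. The mean of three wells gave percent of control count, and IC50 was calculated by linear regression.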
# Mus musculus [9] = species on record: Mus musculus; experiment: Concentration that reduces Rauscher murine leukemia virus titer by 50%; type: functional, organism-based; in short: as §2
# [10] = Selectivity index is the ratio of IC50 to EC50 of F-MuLV.; type: functional
# [11] = Selectivity index which is the ratio of IC50 to EC50 of R-MuLV.; type: functional
# L1210 [12] = experiment: Compound were evaluated for inhibition of macromolecular synthesis in murine leukemia L1210 cells at 1 hour against DNA.; type: functional, Mus musculus; set-up: scale not given: the % may be the effect or the level left
# L1210 [13] = experiment: Compound were evaluated for inhibition of macromolecular synthesis in murine leukemia L1210 cells at 1 hour against Protein; type: functional, Mus musculus; set-up: scale not given: the % may be the effect or the level left
# L1210 [14] = experiment: Compound were evaluated for inhibition of macromolecular synthesis in murine leukemia L1210 cells at 1 hour against RNA.; type: functional, Mus musculus; set-up: scale not given: the % may be the effect or the level left
# L1210 [15] = experiment: Compound were evaluated for inhibition of macromolecular synthesis in murine leukemia L1210 cells at 4 hour against Protein; type: functional, Mus musculus; set-up: scale not given: the % may be the effect or the level left
# L1210 [16] = experiment: Compound were evaluated for inhibition of macromolecular synthesis in murine leukemia L1210 cells at 4 hour against RNA.; type: functional, Mus musculus; set-up: scale not given: the % may be the effect or the level left
# L1210 [17] = experiment: Compound were evaluated for inhibition of macromolecular synthesis in murine leukemia L1210 cells at 4 hour against DNA.; type: functional, Mus musculus; set-up: scale not given: the % may be the effect or the level left
# L1210 [18] = experiment: Cytotoxicity was evaluated against L1210 leukemia cell line at 1000 ug/disk.; type: functional, Mus musculus; in short: as §1
# [19] = Inhibition of incorporation of labeled precursor into macromolecules of noninfected SC-1 cells with the compound at a concentration 300 uM determined against leucine.; type: functional
# In short: (§3)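 SC-1 cells seeded in 24-well trays at 1 × 10^4 cells/mL, incubated overnight at 37 °C, then exposed to analogue for 72 h at 37 °C. Labeled thymidine (2.5 µCi), [3H-5,6]uridine or [3H-4,5]leucine was added. After 4 h, cells were washed with cold PBS, lysed in 1% SDS/0.01 M EDTA/0.01 M Tris pH 7.7, and lysates were dried on GF/B filters. Result given as % of untreated incorporation.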
# [20] = Inhibition of incorporation of labeled precursor into macromolecules of noninfected SC-1 cells with the compound at a concentration 300 uM determined against thymidine; type: functional; in short: as §3
# [21] = Inhibition of incorporation of labeled precursor into macromolecules of noninfected SC-1 cells with the compound at a concentration 300 uM determined against uridine.; type: functional; in short: as §3
# [22] = Inhibition of incorporation of labeled precursor into macromolecules of noninfected SC-1 cells with the compound at a concentration 100 uM determined against leucine.; type: functional
# In short: (§4)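 Noninfected SC-1 cells were incubated with analogue as in the cytotoxicity setup, and [3H]thymidine, [3H]uridine or [3H]leucine was added. After 4 h, wells were washed with ice-cold PBS and cells were lysed in 1% SDS, 0.01 M EDTA, 0.01 M Tris pH 7.7. Lysates were dried on glass-fiber filters, and label is expressed as percent of incorporation in untreated cells.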
# [23] = Inhibition of incorporation of labeled precursor into macromolecules of noninfected SC-1 cells with the compound at a concentration 100 uM determined against thymidine; type: functional; in short: as §4
# [24] = Inhibition of incorporation of labeled precursor into macromolecules of noninfected SC-1 cells with the compound at a concentration 100 uM determined against uridine.; type: functional; in short: as §4
# Homo sapiens [25] = species on record: Homo sapiens; experiment: Cytotoxicity was evaluated against C116 human solid tumor at 1.5 ug/disk.; type: functional; in short: as §1
# MC-38 [26] = experiment: Cytotoxicity was evaluated against C38 solid tumor of mouse at 1.5 ug/disk.; type: functional; in short: as §1
# [27] = Cytotoxicity was evaluated against CO9 solid tumor of mouse at 1.5 ug/disk.; type: functional; in short: as §1
# Homo sapiens [28] = species on record: Homo sapiens; experiment: Cytotoxicity was evaluated against H125 human solid tumor at 1.5 ug/disk.; type: functional; in short: as §1
# [29] = Cytotoxicity was evaluated against low malignancy line at 1.5 ug/disk.; type: functional; in short: as §1
# Homo sapiens [30] = species on record: Homo sapiens; experiment: Cytotoxicity was evaluated against PO1 human solid tumor at 1.5 ug/disk.; type: functional; in short: as §1
# PO3 [31] = experiment: Cytotoxicity was evaluated against PO3 cell line at 1.5 ug/disk.; type: functional, Mus musculus; in short: as §1
# Homo sapiens [32] = species on record: Homo sapiens; experiment: Cytotoxicity was evaluated against C116 human solid tumor at 1000 ug/disk.; type: functional; in short: as §1
# MC-38 [33] = experiment: Cytotoxicity was evaluated against C38 solid tumor of mouse at 1000 ug/disk.; type: functional; in short: as §1
# [34] = Cytotoxicity was evaluated against low malignancy line at 1000 ug/disk.; type: functional; in short: as §1
# PO3 [35] = experiment: Cytotoxicity was evaluated against PO3 cell line at 1000 ug/disk.; type: functional, Mus musculus; in short: as §1
# Homo sapiens [36] = species on record: Homo sapiens; experiment: Cytotoxicity was evaluated against C116 human solid tumor at 500 ug/disk.; type: functional; in short: as §1
structure (smiles),measurement,setting,value
NC1=NC(Cl)c2c(ncn2CC#CCCl)N1 (stereo not given),IC50,L1210 [1],39 µM
Nc1ncnc2c1ncn2CC#CCCl,Cytotoxicity,MC-38 [2],950
same,Cytotoxicity,Homo sapiens [3],900
same,Cytotoxicity,L1210 [4],930
same,Cytotoxicity,[5],950
same,IC50,L1210 [1],90 µM
same,Cytotoxicity,PO3 [6],520
Nc1ccn([C@@H]2O[C@H](CO)[C@@H](O)[C@@H]2O)c(=O)n1 [CYTARABINE],IC50,L1210 [1],0.08 µM
Nc1ncnc2c1ncn2/C=C/CCO,EC50,Mus musculus [7],127 µM
same,IC50,L1210 [1],100 µM
same,IC50,Mus musculus [8],304 µM
same,EC50,Mus musculus [9],181 µM
same,SI,[10],2.4
same,SI,[11],1.7
Nc1nc(O)c2ncn(C=C=CCO)c2n1,IC50,L1210 [1],> 350 µM
Nc1ccn(C/C=C/CO)c(=O)n1,IC50,L1210 [1],> 550 µM
Nc1ccn([C@H]2CC[C@@H](CO)O2)c(=O)n1 [ZALCITABINE],EC50,Mus musculus [7],23 µM
same,IC50,Mus musculus [8],> 100 µM
same,EC50,Mus musculus [9],13.8 µM
same,SI,[10],> 4.4
same,SI,[11],> 7.3
Nc1ncnc2c1ncn2C/C=C\CCl,Cytotoxicity,MC-38 [2],280
same,Control,L1210 [12],80%
same,Control,L1210 [13],99%
same,Control,L1210 [14],98%
same,Control,L1210 [15],60%
same,Control,L1210 [16],73%
same,Control,L1210 [17],68%
same,Cytotoxicity,L1210 [4],220
same,Cytotoxicity,[5],200
same,IC50,L1210 [1],22 µM
Nc1nc(O)c2ncn(C3C=CCO3)c2n1 (stereo not given),IC50,L1210 [1],> 350 µM
Nc1ncnc2c1ncn2C=C=CCO,EC50,Mus musculus [7],124 µM
same,Cytotoxicity,L1210 [18],160
same,Precursor inhibition,[19],79%
same,Precursor inhibition,[20],46%
same,Precursor inhibition,[21],105%
same,IC50,L1210 [1],150 µM
same,Precursor inhibition,[22],94%
same,Precursor inhibition,[23],80%
same,Precursor inhibition,[24],107%
same,IC50,Mus musculus [8],168 µM
same,EC50,Mus musculus [9],87.3 µM
same,SI,[10],1.4
same,SI,[11],1.9
same,Cytotoxicity,PO3 [6],0
Nc1ncnc2c1ncn2[C@@H]1C=C(CO)[C@@H](O)[C@H]1O [NEOPLANOCIN A],Cytotoxicity,Homo sapiens [25],340
same,Cytotoxicity,MC-38 [26],0
same,Cytotoxicity,[27],40
same,Cytotoxicity,Homo sapiens [28],400
same,Cytotoxicity,[29],100
same,Cytotoxicity,Homo sapiens [30],0
same,Cytotoxicity,PO3 [31],80
Nc1ncnc2c1ncn2C1C=CCO1 (stereo not given),Cytotoxicity,Homo sapiens [32],460
same,Cytotoxicity,MC-38 [33],400
same,Cytotoxicity,[34],500
same,Cytotoxicity,L1210 [18],520
same,IC50,L1210 [1],> 500 µM
same,Cytotoxicity,PO3 [35],320
NC1=NC(N)c2c(ncn2CC#CCO)N1 (stereo not given),IC50,L1210 [1],200 µM
Nc1ccn(C/C=C/CCl)c(=O)n1,Cytotoxicity,L1210 [4],520
same,Cytotoxicity,[5],370
same,IC50,L1210 [1],50 µM
same,Cytotoxicity,PO3 [6],550
Nc1ccn(C/C=C\CO)c(=O)n1,IC50,L1210 [1],> 1000 µM
Nc1nc(O)c2ncn(C/C=C/CO)c2n1,IC50,L1210 [1],200 µM
Nc1ncnc2c1ncn2C=C=CCCl,Cytotoxicity,Homo sapiens [36],300
same,Cytotoxicity,MC-38 [2],400
same,Cytotoxicity,Homo sapiens [3],300
same,Cytotoxicity,L1210 [4],280
same,Cytotoxicity,[5],280
same,IC50,L1210 [1],45 µM
same,Cytotoxicity,PO3 [6],300
Nc1nc(O)c2ncn(CC#CCO)c2n1,Cytotoxicity,L1210 [18],220
same,IC50,L1210 [1],210 µM
same,Cytotoxicity,PO3 [35],210
Cc1cn([C@H]2C[C@H](N=[N+]=[N-])[C@@H](CO)O2)c(=O)[nH]c1=O [ZIDOVUDINE],EC50,Mus musculus [7],0.035 µM
same,IC50,Mus musculus [8],594 µM
same,EC50,Mus musculus [9],0.046 µM
same,SI,[10],17000
same,SI,[11],12900
Cc1cn(CC#CCCl)c(=O)[nH]c1=O,Cytotoxicity,MC-38 [2],630
same,Cytotoxicity,L1210 [4],520
same,Cytotoxicity,[5],610
same,IC50,L1210 [1],140 µM

# From ChEMBL document CHEMBL1125745, “Unsaturated and carbocyclic nucleoside analogues: synthesis, antitumor, and antiviral activity” (J Med Chem, 1991)
